Experimental data as given in ChEMBL document CHEMBL1141368, “Identification of a nonpeptidic and conformationally restricted bradykinin B1 receptor antagonist with anti-inflammatory activity” (J Med Chem, 2007).
pIC50, pKi: −log10 of the molar value.

Key:
B1 bradykinin receptor [1] = target: T1, B1 bradykinin receptor (Homo sapiens, UniProt P46663); experiment: Antagonistic activity at human bradykinin B1 receptor expressed in CHO cells assessed as effect on DAK-mediated calcium mobilization; format: functional, cell-based
T1 sequence (P46663 whole entry): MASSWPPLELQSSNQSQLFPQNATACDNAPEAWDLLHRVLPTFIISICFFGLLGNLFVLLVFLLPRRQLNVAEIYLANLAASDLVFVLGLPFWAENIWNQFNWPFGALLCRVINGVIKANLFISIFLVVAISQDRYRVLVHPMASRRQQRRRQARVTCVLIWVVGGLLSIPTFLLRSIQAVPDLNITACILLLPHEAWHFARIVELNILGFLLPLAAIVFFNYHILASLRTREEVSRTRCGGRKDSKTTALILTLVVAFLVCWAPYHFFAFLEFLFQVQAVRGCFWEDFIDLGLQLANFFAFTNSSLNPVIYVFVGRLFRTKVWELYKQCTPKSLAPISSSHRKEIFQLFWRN
Outline: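 B1 receptor cDNA transfected into CHO cells; antagonist potency given as IC50 ± SEM with the number of determinations (n).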

B2 bradykinin receptor = target: T2, B2 bradykinin receptor (Homo sapiens, UniProt P30411); experiment: Displacement of [3H]bradykinin from human bradykinin B2 receptor expressed in CHO-K1 cells; format: cell-based
T2 sequence (P30411 whole entry): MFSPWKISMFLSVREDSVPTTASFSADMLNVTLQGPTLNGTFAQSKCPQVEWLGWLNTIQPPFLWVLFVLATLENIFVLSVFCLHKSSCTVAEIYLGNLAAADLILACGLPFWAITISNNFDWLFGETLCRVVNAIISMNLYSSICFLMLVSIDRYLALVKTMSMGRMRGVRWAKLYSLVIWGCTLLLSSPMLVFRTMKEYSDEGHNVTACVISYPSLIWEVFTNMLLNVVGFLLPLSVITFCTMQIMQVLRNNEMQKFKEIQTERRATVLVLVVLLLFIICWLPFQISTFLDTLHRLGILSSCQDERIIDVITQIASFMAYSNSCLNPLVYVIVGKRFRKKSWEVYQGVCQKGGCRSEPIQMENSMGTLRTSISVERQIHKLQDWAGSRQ

B1 bradykinin receptor [2] = target: T1, B1 bradykinin receptor; experiment: Displacement of [3H]DAK from human bradykinin B1 receptor expressed in CHO-D cells; format: cell-based
Rattus norvegicus [3] = experiment: Reduction of edema formation in rat reverse passive arthus model at 3 mg/kg, po; format: ADME, organism-based; set-up: dose 3 mg/kg, route oral; conditions: in vivo
[4] = Half life in rat at 1 mg/kg, iv; format: ADME, organism-based; set-up: dose 1 mg/kg, route intravenous; conditions: in vivo
Rattus norvegicus [5] = experiment: Reduction of exudates volume in rat carrageenan-induced pleurisy model at 90 mg/kg, sc relative to control; format: functional; set-up: scale not given: the % may be the effect or the level left; conditions: route subcutaneous
Rattus norvegicus [6] = experiment: Reduction of exudates volume in rat reverse passive arthus model at 30 mg/kg, sc relative to control; format: functional; set-up: scale not given: the % may be the effect or the level left; conditions: route subcutaneous
Outline: (§1)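 Reverse passive Arthus inflammation model in rats; drug given s.c. at 30, 60 or 90 mg/kg; exudate volume expressed relative to saline-treated animals and tested for statistical significance.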

[7] = AUC (0-t) in rat at 10 mg/kg, sc; format: ADME, organism-based; set-up: dose 10 mg/kg, route subcutaneous; conditions: plasma
[8] = Mean residence time in rat at 1 mg/kg, iv; format: ADME, organism-based; set-up: dose 1 mg/kg, route intravenous; conditions: in vivo
[9] = Clearance in rat at 10 mg/kg, sc; format: ADME, organism-based; set-up: dose 10 mg/kg, route subcutaneous; conditions: in vivo
[10] = Cmax in rat at 10 mg/kg, sc; format: ADME, organism-based; set-up: dose 10 mg/kg, route subcutaneous; conditions: in vivo
Rattus norvegicus [11] = experiment: Relevant drug concentration for 5-6 hrs in rat at 90 mg/kg, sc; format: ADME, organism-based; set-up: dose 90 mg/kg, route subcutaneous; conditions: in vivo
Plasma = experiment: Fraction unbound in rat plasma; format: ADME, cell-free
[12] = Volume of distribution in rat at 1 mg/kg, iv; format: ADME, organism-based; set-up: dose 1 mg/kg, route intravenous; conditions: in vivo, read-out: Vss
[13] = AUC (0-inf) in rat at 1 mg/kg, iv; format: ADME, organism-based; set-up: time infinity, dose 1 mg/kg, route intravenous; conditions: plasma
[14] = AUC (0-inf) in rat at 10 mg/kg, sc; format: ADME, organism-based; set-up: time infinity, dose 10 mg/kg, route subcutaneous; conditions: plasma
Rattus norvegicus [15] = experiment: Reduction of exudates volume in rat reverse passive arthus model at 90 mg/kg, sc relative to control; format: functional; set-up: scale not given: the % may be the effect or the level left; conditions: route subcutaneous; outline: as §1
Rattus norvegicus [16] = experiment: Reduction of exudates volume in rat reverse passive arthus model at 60 mg/kg, sc relative to control; format: functional; set-up: scale not given: the % may be the effect or the level left; conditions: route subcutaneous; outline: as §1
[17] = Bioavailability in rat at 10 mg/kg, sc; format: ADME, organism-based; conditions: in vivo
[18] = Half life in rat at 10 mg/kg, sc; format: ADME, organism-based; set-up: dose 10 mg/kg, route subcutaneous; conditions: in vivo
[19] = Tmax in rat at 10 mg/kg, sc; format: ADME, organism-based; set-up: dose 10 mg/kg, route subcutaneous; conditions: in vivo
[20] = AUC (0-t) in rat at 1 mg/kg, iv; format: ADME, organism-based; set-up: dose 1 mg/kg, route intravenous; conditions: plasma

O=C(C[C@H](NS(=O)(=O)c1ccc2ccccc2c1)c1ccccc1)NCc1ccc(CN2CCCCC2)cc1
pIC50 (B1 bradykinin receptor [1]): < 5.40

O=C(C[C@@H](NS(=O)(=O)c1ccc2ccccc2c1)c1ccccc1)N[C@H]1CCOc2cc(CN3CCCCC3)ccc21
pKi (B2 bradykinin receptor): < 4.70

CN1c2cc(CN3CCCCC3)ccc2[C@@H](NC(=O)C[C@@H](NS(=O)(=O)c2ccc3ccccc3c2)c2ccccc2)CS1(=O)=O
pKi (B1 bradykinin receptor [2]): 8.89 | pKi (B2 bradykinin receptor): 4.46 | pIC50 (B1 bradykinin receptor [1]): 7.97

O=C(CC(NS(=O)(=O)c1ccc2ccccc2c1)c1ccccc1)NCc1ccc(CN2CCCCC2)cc1 (racemic)
pKi (B1 bradykinin receptor [2]): 6.42 | pKi (B2 bradykinin receptor): 4.25 | pIC50 (B1 bradykinin receptor [1]): 6.44

COc1ccc2c(c1)c(CC(=O)O)c(C)n2C(=O)c1ccc(Cl)cc1 [INDOMETHACIN]
Activity (Rattus norvegicus [3]): Not Active

O=C(C[C@@H](NS(=O)(=O)c1ccc2ccccc2c1)c1ccccc1)NCc1ccc(CN2CCCCC2)cc1
pKi (B1 bradykinin receptor [2]): 6.88 | pIC50 (B1 bradykinin receptor [1]): 6.35

O=C(C[C@@H](NS(=O)(=O)c1ccc2ccccc2c1)c1ccccc1)N[C@H]1CCc2cc(CN3CCCCC3)ccc21
pKi (B1 bradykinin receptor [2]): 6.62 | pKi (B2 bradykinin receptor): 4.88 | pIC50 (B1 bradykinin receptor [1]): 6.74

CN1c2cc(CN3CCCCC3)ccc2[C@H](NC(=O)C[C@@H](NS(=O)(=O)c2ccc3ccccc3c2)c2ccccc2)CS1(=O)=O
pKi (B1 bradykinin receptor [2]): 7.80 | pKi (B2 bradykinin receptor): 4.80 | pIC50 (B1 bradykinin receptor [1]): 7.85

C[C@@H](NC(=O)C[C@@H](NS(=O)(=O)c1ccc2ccccc2c1)c1ccccc1)c1ccc(CN2CCCCC2)cc1
pKi (B1 bradykinin receptor [2]): 7.77 | pIC50 (B1 bradykinin receptor [1]): 6.52

O=C(C[C@@H](NS(=O)(=O)c1ccc2ccccc2c1)c1ccccc1)N[C@@H]1CCOc2cc(CN3CCCCC3)ccc21
half-life [4]: 1.4 h | Activity (Rattus norvegicus [5]): 22% | Activity (Rattus norvegicus [6]): 14% | AUC(0-t) [7]: 1960 ng·h/mL | MRT [8]: 1.5 h | CL/F [9]: 79.6 mL/min/kg | Cmax [10]: 825 ng/mL | concentration (Rattus norvegicus [11]): 125 nM | Fu (Plasma): 0.032 | pKi (B2 bradykinin receptor): < 4.30 | Vd [12]: 7.43 L/kg | AUC(0-inf) [13]: 201 ng·h/mL | AUC(0-inf) [14]: 2090 ng·h/mL | Activity (Rattus norvegicus [15]): 26% | Activity (Rattus norvegicus [16]): 10% | bioavailability [17]: 106% | half-life [18]: 2.2 h | Tmax [19]: 0.4 h | AUC(0-t) [20]: 194 ng·h/mL

O=C(C[C@@H](NS(=O)(=O)c1ccc2ccccc2c1)c1ccccc1)NCCc1ccc(CN2CCCCC2)cc1
pIC50 (B1 bradykinin receptor [1]): 6.27

O=C(C[C@@H](NS(=O)(=O)c1ccc2ccccc2c1)c1ccccc1)N[C@@H]1CCc2cc(CN3CCCCC3)ccc21
pKi (B1 bradykinin receptor [2]): 8.80 | pKi (B2 bradykinin receptor): 4.31 | pIC50 (B1 bradykinin receptor [1]): 8.25

O=C(C[C@@H](NS(=O)(=O)c1ccc2ccccc2c1)c1ccccc1)NC1CCc2cc(CCN3CCCCC3)ccc2C1 (stereo partly drawn)
pIC50 (B1 bradykinin receptor [1]): 6.49
